# Test results published in ChEMBL document CHEMBL1124436, “Benzofurans as mechanism-based inhibitors of dopamine beta-hydroxylase” (J Med Chem, 1989).
# How the values were obtained:
# [1] = molecular target: T1, Dopamine beta-hydroxylase (Bos taurus, UniProt P15101); test: Compound was evaluated for the ability to bind to dopamine beta-hydroxylase of bovine
# T1 sequence (P15101 whole entry): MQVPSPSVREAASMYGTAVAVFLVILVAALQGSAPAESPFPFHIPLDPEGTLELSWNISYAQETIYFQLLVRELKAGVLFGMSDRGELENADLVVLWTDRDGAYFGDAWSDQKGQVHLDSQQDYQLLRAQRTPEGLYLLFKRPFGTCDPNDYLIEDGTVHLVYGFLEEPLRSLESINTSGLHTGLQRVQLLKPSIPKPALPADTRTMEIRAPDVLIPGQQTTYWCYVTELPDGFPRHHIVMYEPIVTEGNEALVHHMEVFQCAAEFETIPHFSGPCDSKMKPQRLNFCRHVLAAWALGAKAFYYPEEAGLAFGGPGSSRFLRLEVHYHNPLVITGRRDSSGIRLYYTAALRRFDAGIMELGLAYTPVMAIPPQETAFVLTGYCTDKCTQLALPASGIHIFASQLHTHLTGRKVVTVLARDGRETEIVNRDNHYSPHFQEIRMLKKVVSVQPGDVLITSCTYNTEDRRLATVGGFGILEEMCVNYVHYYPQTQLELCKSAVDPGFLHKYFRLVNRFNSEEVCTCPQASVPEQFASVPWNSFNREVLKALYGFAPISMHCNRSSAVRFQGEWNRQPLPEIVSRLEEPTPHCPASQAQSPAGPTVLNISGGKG
# Method in brief: (§1)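 Purified bovine DβH (20-40 μg) was preincubated at 25 °C with varied inhibitor in 100 mM Mes/100 mM NaOAc, pH 5.0, with 0-3% DMF, 0.5 mg/mL catalase and 12 mM ascorbate. Timed aliquots went into assay mix at 37 °C, pH 5.5, with 30 mM tyramine and 12 mM ascorbate, and O2 uptake was read. Apparent kinact came from ln(activity) versus time; 1/kinact versus 1/[I] replots gave kinact and Ki.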
# [2] = molecular target: T2, Dopamine beta-hydroxylase (Bos taurus) (UniProt P15101); test: Inactivation constant of compound was determined by using bovine dopamine beta-hydroxylase; method in brief: as §1
# T2 sequence (whole entry): T1 sequence (P15101 whole entry)
# [3] = (§2) Partition ratio was determined by quantitating amount of compound consumed after complete inactivation of a known amount of dopamine beta-hydroxylase.
# Method in brief: (§3)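 Bovine DβH (15-20 μg) was fully inactivated at 25 °C with inhibitor in 125 mM Mes/125 mM NaOAc, pH 5.5, with 0.5 mg/mL catalase and 12 mM ascorbate. Inhibitor consumed was quantified by C18 HPLC (water-acetonitrile) with UV detection at each inhibitor's maximum. Controls without enzyme were run. Partition ratio is turnover/inactivation.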
# [4] = Ratio of inactivation constant (Kinact) and inhibitory constant (Ki); method in brief: as §1
# [5] = molecular target: T2, Dopamine beta-hydroxylase (Bos taurus); test: as §2; method in brief: as §3
SMILES,Ki [1] [µM],K inact [2] [min⁻¹],Partition ratio [3],Ratio [4],Partition ratio [5]
NCC=C1SCCS1,5,0.15,–,30000,–
Oc1ccc2occc2c1,1900,0.23,8,–,–
Oc1ccc2ccoc2c1,40,0.23,27,5750,–
C=Cc1ccc(O)cc1 [4-VINYLPHENOL],700,0.025,730,–,–

# The remaining lines, values ahead:
Ki [1] [µM],K inact [2] [min⁻¹],Partition ratio [3],Ratio [4],Partition ratio [5],SMILES
3200,0.25,35,–,–,Oc1cccc2ccoc12
–,–,–,1560,–,C=C(CN)c1ccc(O)cc1
> 20000,–,–,–,680,C/C=C/c1ccc(O)cc1
–,–,–,3230,–,C#CC(CN)c1ccc(O)cc1 (stereo not given)
